Experiment: Toxicity liver stage against HepG2, at 10uM
Assay type: cell-based
Parameters: test concentration 10 uM, cell line HepG2-A16-CD81EGFP
Conditions: human, HepG2-A16-CD81EGFP cells; read-out: INHIBITION
Procedure, shortened: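 Uninfected HepG2-A16-CD81EGFP cells, 3 × 10^3 per well, 1536-well, plated on prespotted compound at 10 μM final, parasite-free screening media added to match infected plates; puromycin 10 μM positive, DMSO 0.5% negative; run in parallel with 48 h PbLuc assay at 37 °C, 5% CO2; viability by CellTiter-Glo luminescence, normalized to controls.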

Row | SMILES | cytotoxicity at 10 µM
1 | CCOc1ccc(S(=O)(=O)NC(=O)CCC2CCCO2)cc1 (stereo not given) | -11.5%
2 | O=C1CC(NS(=O)(=O)c2ccc3ccccc3c2)CN1 (stereo not given) | 3.94%
3 | CNC(=O)CN1CCCC12CCN(Cc1c[nH]cn1)CC2 | 0.312%
4 | COCCCN(CCOC)C(=O)Nc1ccc(C)cc1C | 4.16%
5 | c1ccc2c(Cc3nnc([C@H]4CCN(C5CCOCC5)C4)o3)c[nH]c2c1 | 2.9%
6 | Cc1nc(N2CCOCC2)nc2c1COCC21CCN(CC2CC2)C1 (stereo not given) | -116%
7 | CCNC(=O)[C@@H]1C[C@H](NC(=O)c2cc(CC)n[nH]2)CN1Cc1ccsc1 | -5.92%
8 | CC(Cn1cccn1)NCc1nc(-c2ccccc2Cl)no1 (stereo not given) | -3.56%
9 | COC(=O)[C@H](C)NC(=O)COc1nn(C)c2nc(C)cc(C)c12 | -2.53%
10 | CCNC(=O)N1CCN(C(=O)c2cc(Cl)cc3cccnc23)CC1 | -9.62%
11 | Cc1ccc(S(=O)(=O)N2CSCC2C(=O)NCC(F)(F)F)cc1C (stereo not given) | -0.855%
12 | COc1ccc(-c2c[nH]c(C3CC(=O)N(CC(C)C)C3)n2)cc1 (stereo not given) | 5.35%
13 | COCCC1(CNC(=O)Nc2ccc(-n3cccn3)cc2)CCC1 | -2.75%
14 | O=C(NCC1CCCO1)c1cc(COc2ccccc2F)[nH]n1 (stereo not given) | 10.8%
15 | NC(=O)N1CCCCCC1C1CCN(c2nccc(C(F)(F)F)n2)CC1 (stereo not given) | 4.82%
16 | CCCc1nc(CNC(=O)Cc2cc(C)no2)cs1 | -11.5%
17 | CCCc1nnsc1C(=O)NCC(O)c1ccoc1 (stereo not given) | 4.25%
18 | COc1cc(F)cc2sc(NC(=O)COCC3CCCO3)nc12 (stereo not given) | -5.07%
19 | COc1cccc(-c2n[nH]cc2-c2nc(CC3CCN(C)CC3)no2)c1 | -9.98%
20 | CN(C)C(=O)c1cnc(-c2ccc3c(c2)OCO3)s1 | 5.29%
21 | Cn1cc(CN2CCCC(c3nc(O)cc(-c4cccs4)n3)C2)cn1 (stereo not given) | -5.89%
22 | O=C(C(CNCc1cccs1)c1ccccc1)N1CCOCC1 (stereo not given) | 0.142%

Row | SMILES | cytotoxicity at 10 µM
23 | COc1ccccc1NC(=O)CCNC(=O)c1ccoc1 | 1.66%
24 | O=C(NCc1ccccn1)[C@@]12CCO[C@@H]1CCN(Cc1ccccn1)C2 | -112%
25 | CC1CCN(Cc2cnc(S(=O)(=O)CC3CC3)n2CC2CCCO2)CC1 (stereo not given) | 6.17%
26 | CC(C)(NS(C)(=O)=O)C(=O)NCc1cccc(Br)c1 | -2.42%
27 | CC[C@H]1CN2CC[C@H]1C[C@@H]2CNCc1ccc(OC(F)(F)F)cc1 | -0.785%
28 | c1cc2nc(C3CCNCC3)nn2cc1NC1CCC1 | -98.8%
29 | CCN1CCN(C)C2(CCN(Cc3cccc(C)n3)CC2)C1=O | 2%
30 | CCCC(=O)N1CCCN(C(=O)Nc2ccc(C)s2)CC1 | -1.24%
31 | COc1ccc(-c2nc(CN3CCOCS3(=O)=O)c(C)o2)cc1 | -0.0714%
32 | Cc1nc(C(C)C)sc1C(C)N(C)C(=O)c1ccc(=O)n(C)c1 (stereo not given) | 1.46%
33 | CCS(=O)(=O)N1CCC2(CC1)COC(COc1cccnc1)C2 (stereo not given) | 10.6%
34 | CCn1ccnc1CN1CCN(CCC(=O)NC(C)(C)C)CC1C (stereo not given) | -15.8%
35 | CC(C)c1cc(C(=O)N2CCN(Cc3ccco3)CC2)n[nH]1 | 2.18%
36 | CS(=O)(=O)c1ccc(OCCNCc2c(F)cccc2F)cc1 | -7.12%
37 | O=C(Nc1ccc(F)c(F)c1)N1CCC2(CCC(=O)N(C3CC3)C2)CC1 | -0.381%
38 | CCC1=N[C@@]2(CC[C@@H]3CN(C(=O)NCc4ccccc4)C[C@@H]32)C(=O)N1 | -10.3%
39 | Cc1ncc2c(n1)CN(CCOc1ccc3c(c1)CCC(=O)N3)CC2 | -8.12%
40 | CC1(C)CC(=O)c2cnc3nc(N4CCCCC4)nc(O)c3c2C1 | -0.0124%
41 | CN(Cc1ccccn1)C(CO)c1cccc(Br)c1 (stereo not given) | -6.12%
42 | Cc1cnn(CC(=O)N2CCCN(c3ncccc3C#N)CC2)c1 | -4.37%
43 | Cc1ccc(CNCCS(=O)(=O)N2CCOCC2)cc1C | 1.41%
44 | O=C(NCCc1cccs1)[C@]12COC[C@H]1CN(c1ncccn1)C2 | -109%

Row | SMILES | cytotoxicity at 10 µM
45 | CCOCCCNC(=O)C1(C)CCC(=O)N1c1ccccc1F (stereo not given) | -4.42%
46 | COCCc1noc(-c2ccc(-c3ccc(N)nc3)nc2)n1 | 2.5%
47 | O=C(CC1CC1)N1CC[C@H]2[C@@H]1CCC(=O)N2c1cccnc1 | 3.06%
48 | CCNC(=O)c1ccc(NC(=O)N(C)Cc2cc(C)on2)c(C)c1 | 6.2%
49 | Cc1noc(CNC2CCCN(Cc3noc(C4CC4)n3)C2)n1 (stereo not given) | -1.7%
50 | CC(C)NC(=O)[C@@H]1C[C@@H](N)CN1C(=O)CCSCc1ccc(F)cc1 | -3.43%
51 | COCCNC(=O)c1ccc(NCc2c(C)noc2C)cc1Cl | 0.678%
52 | Cc1ccc2c(CC(=O)N3C[C@@H](O)[C@H](N(C)C)C3)coc2c1 | 10.4%
53 | CC1CCCCN1C(=O)c1coc(COc2cccc3cnccc23)n1 (stereo not given) | -143%
54 | CCCN1CC2(CCN(c3ncc(F)cn3)CC2)CC1C(=O)O (stereo not given) | -1.71%
55 | Cc1noc(C)c1CN1C(=O)[C@@H]2CC[C@H]1CN(Cc1ncc[nH]1)C2 | 5.85%
56 | CCCC(=O)Nc1cccc([C@H]2C[C@@H](NC(C)=O)CCO2)c1 | 5.09%
57 | Cc1noc(-c2ccc(N3CCCC(C(=O)O)C3)nc2)n1 (stereo not given) | -2.38%
58 | CNc1nc(CNC(=O)Nc2ccccc2OC(C)C)cs1 | -12.1%
59 | Cc1ccc2nc(CN3CCCCC3C(=O)N3CCOCC3)cn2c1 (stereo not given) | 3.13%
60 | Cn1cnnc1C1CCN(C(=O)c2cc3c(s2)CCC3)CC1 | -10%
61 | Cn1cc(C2SCC(=O)Nc3c2c(=O)[nH]n3C2CCOCC2)cn1 (stereo not given) | -0.348%
62 | CN(C)CCN1CCN(C)c2nc(-c3ccccc3)ncc2C1=O | -11.6%
63 | CN(C)[C@@H]1CO[C@H](CNC(=O)Nc2ccccc2)[C@H]1O | -0.713%
64 | N#Cc1ccc(C(=O)N2CC(c3nc(-c4ncccn4)no3)C2)cc1 | -0.713%
65 | CC(C)c1ccc(OCCC(=O)N(C)C)cc1 | 3.81%
66 | CC[C@H](C)[C@H](N)C(=O)Nc1nc(-c2cnc(N(C)C)nc2)cs1 | -9.44%

Row | SMILES | cytotoxicity at 10 µM
67 | Cc1cc(C(=O)N2CCN(C(=O)CCC3CCCCC3)CC2)n(C)n1 | -3.06%
68 | Cc1ccsc1CNC(=O)N1CCC(Cc2cnn(C)c2)C1 (stereo not given) | -6.6%
69 | O=C(c1ccncc1F)N1CC2CC1(C(=O)N1CCCC1)C2 | -2.51%
70 | OCCCNc1cccc(COC2CCCCC2)c1 | -0.23%
71 | O=C(O)c1cccc(CC2CCN(c3cnccn3)CC2)c1 | -121%
72 | Cc1cnn(C2CCCN(C(=O)c3ccc4c(c3)CCC4)C2)c1 (stereo not given) | -4.81%
73 | COCC1c2c(cnn2CC2CC2)CCN1Cc1ccc(OC)cc1 (stereo not given) | 83.3%
74 | CCCc1nnc(N2CC[C@](C)(O)[C@H](C)C2)s1 | -10.4%
75 | O=C(CN1CCc2cncnc2C1)NCCOc1cccc(Cl)c1 | -6.88%
76 | O=C(NCc1nn(-c2ccccc2)c2c1CCC2)NC1CC1 | -9.14%
77 | NC(=O)C1CCCN(C(=O)c2cccc(OCc3cscn3)c2)C1 (stereo not given) | -7.98%
78 | CCn1cc(S(=O)(=O)N2CCCCCC2c2cc(C)on2)cn1 (stereo not given) | 7.43%
79 | CCOCC1CN(Cc2ccoc2)Cc2ncn(CC3CC3)c21 (stereo not given) | -14.5%
80 | Cc1c(Br)cccc1C(=O)NCCC1CCCNC1 (stereo not given) | -11.7%
81 | Cc1ccc(OCc2occc2C(=O)N2CCOC(C(=O)O)C2)cc1 (stereo not given) | -2.14%
82 | CCN1CCN(c2ccc(C(=O)NCc3cc(C)no3)cc2F)CC1 | 11.2%
83 | Cc1cccc(Nc2nccnc2C2CCCN2CC(=O)N(C)C)n1 (stereo not given) | -5.28%
84 | c1coc(-c2nc(CNCCn3cccn3)cs2)c1 | -13.8%
85 | CCc1ncnc(N(C)CC2CCCCO2)c1F (stereo not given) | 3.17%
86 | COCc1cccc(C(=O)N2CCCCC2c2nccs2)c1 (stereo not given) | -2.06%
87 | COCC(C)N(C)C(=O)CCc1c(C)nc2c(C#N)cnn2c1C (stereo not given) | -43.3%
88 | Cc1nc2n(n1)CC(NCc1nc(-c3cccnc3)no1)CC2 (stereo not given) | -3.44%

Row | SMILES | cytotoxicity at 10 µM
89 | CCc1nccn1C1CCCN(C(=O)c2cn3cccnc3n2)C1 (stereo not given) | 92.6%
90 | CCN1CC(COC(=O)c2cc(Br)ccc2F)CC1=O (stereo not given) | 5.09%
91 | CCNC(=O)[C@@H]1C[C@@H](NC(=O)c2cccnc2O)CN1Cc1ccsc1 | -5.39%
92 | Cc1cc(-c2ccc(C(=O)O)cc2)nc(C2CCN(C(C)C)CC2)n1 | -26.3%
93 | CS(=O)(=O)N1CCC[C@]2(C[C@@H](Oc3ncccc3F)CO2)C1 | 4.09%
94 | CC1CN(C(=O)c2ccnc(OCCN(C)C)c2)c2ccccc21 (stereo not given) | -0.343%
95 | c1csc(CN2CCCn3cnc(CN4CCCC4)c3C2)c1 | -72.7%
96 | Cc1cc(C)n(CCNCc2cc(-c3ccc(F)cc3)c[nH]c2=O)n1 | -5.24%
97 | CC(=O)NCCCOc1c(C)cccc1Cl | 0.238%
98 | CCCc1nnc(N2C[C@@H](C)[C@@](C)(O)C2)s1 | 1.22%
99 | O=C(Nc1ccccc1-c1ccccc1)N1C[C@@H]2CNC[C@]2(C(=O)O)C1 | -40.5%
100 | Cc1cc(NC(=O)N2CCOCC2)nn1-c1cccc(Cl)c1 | -1.57%
101 | O=C(c1ccc(O)nc1)N1CCN(C(=O)c2ccc(F)cc2F)CC1 | -1.35%
102 | CCc1nccn1C1CCCN(C(=O)c2ccc(C(=O)NC)nc2)C1 (stereo not given) | -6.33%
103 | Cn1cc(C2CCCN2C(=O)CCCc2ccccn2)cn1 (stereo not given) | -0.222%
104 | O=C(COCCOc1ccccc1)NC1CCN(C(=O)C2CC2)CC1 | -7.67%
105 | CC(C)CN1C(=O)CO[C@@H]2CN(C(=O)C3CCOCC3)C[C@H]21 | -88.1%
106 | COCCNC(=O)C(C)n1cc(Br)cn1 (stereo not given) | -15%
107 | COCCOc1ncccc1C(=O)N1CCCn2ncnc21 | -2.98%
108 | CC(=O)NCC(=O)N1CCc2c(CN(C)C)nn(C(C)C)c2C1 | -4.94%
109 | CCCc1nc(CN(CC)C(=O)c2onc3ccccc23)no1 | 9.67%
110 | Cn1cc(CNC(=O)c2cc3c(s2)CCCCC3)cn1 | -12%
